Test [1] has as its system Toxoplasma gondii. Description: Antiparasitic activity against Toxoplasma gondii infected african green monkey Vero cells at 2 mM assessed as infected cells. Type of test: functional. A digest of the protocol: (§1)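 Vero cells were infected with RH-strain tachyzoites (5:1 parasite:cell) for 1 h, washed with PBS, and grown 24 h at 37 °C in medium 199 with 5% FCS. Compound was then added for 24 h. Cells were fixed with Bouin's, stained with Giemsa, and at least 400 cells were counted by light microscopy for the percentage infected. Hydroxyurea and sulfadiazine served as references.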

In test [2] the test system is Toxoplasma gondii. As to the kind of experiment: Antiparasitic activity against Toxoplasma gondii infected african green monkey Vero cells at 0.1 mM assessed as infected cells. In kind it is functional. A digest of the protocol:
as §1

Test [3] deals with Toxoplasma gondii. As to the kind of experiment: Antiparasitic activity against Toxoplasma gondii infected african green monkey Vero cells at 5 mM assessed as infected cells. In kind it is functional. An outline of the steps:
as §1

Test [4] concerns Toxoplasma gondii. As to the kind of experiment: Antiparasitic activity against Toxoplasma gondii infected african green monkey Vero cells at 8 mM assessed as infected cells. In kind it is functional. A digest of the protocol:
as §1

For test [5], the system named is Toxoplasma gondii. Description: Antiparasitic activity against Toxoplasma gondii infected african green monkey Vero cells at 20 mM assessed as infected cells. Type of test: functional. A digest of the protocol: as §1
In the next test the test system is Vero. As to the kind of experiment: Inhibition of uninfected african green monkey Vero cells. As to conditions: Chlorocebus sabaeus. Type of test: cell-based.
Test [6] deals with Toxoplasma gondii. As to the kind of experiment: Inhibition of Toxoplasma gondii infected in african green monkey Vero cells. In kind it is functional, organism-based. An outline of the steps: (§2)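 Infected Vero cultures were exposed to compound at 0.01–30 mM for 24 h, in triplicate per assay. IC50 for infected cells and intracellular parasites was derived by non-linear regression, using trypan blue exclusion.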

The test system of test [7] is Toxoplasma gondii. As to the kind of experiment: Inhibition of intracellular parasite Toxoplasma gondii. In kind it is functional, organism-based. An outline of the steps:
as §2

Another test deals with Staphylococcus aureus. Description: Antimicrobial activity against Staphylococcus aureus at 300 ug/disc. In kind it is functional. As to conditions: read-out: IZ. An outline of the steps:
(§3)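 Disc diffusion on agar plates inoculated with a standardized microbial suspension, with paper discs carrying known compound amounts. DMSO-only discs served as negative controls, and chloramphenicol, rifampicin (bacteria) or nistatin (fungi) as references. The read-out is the mean inhibition zone diameter in mm. Each run was done three times and repeated if results differed.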

A further test concerns Bacillus subtilis. As to the kind of experiment: Antimicrobial activity against Bacillus subtilis at 300 ug/disc. In kind it is functional. As to conditions: read-out: IZ. An outline of the steps: as §3
The next test has as its system Micrococcus luteus. Description: Antimicrobial activity against Micrococcus luteus at 300 ug/disc. As to conditions: read-out: IZ. In kind it is functional. A digest of the protocol: as §3
The subject of the next test is Escherichia coli. As to the kind of experiment: Antimicrobial activity against Escherichia coli at 300 ug/disc. Type of test: functional. As to conditions: read-out: IZ. An outline of the steps:
as §3

Another test relates to Klebsiella pneumoniae. As to the kind of experiment: Antimicrobial activity against Klebsiella pneumoniae at 300 ug/disc. In kind it is functional. As to conditions: read-out: IZ. An outline of the steps: as §3
Another test has as its system Enterococcus faecalis. As to the kind of experiment: Antimicrobial activity against Streptococcus faecalis at 300 ug/disc. In kind it is functional. As to conditions: read-out: IZ. A digest of the protocol: as §3
The next test concerns Mycolicibacterium phlei. As to the kind of experiment: Antimicrobial activity against Mycobacterium phlei at 300 ug/disc. Type of test: functional. As to conditions: read-out: IZ. An outline of the steps: as §3
Test [8] concerns Mycolicibacterium smegmatis. Description: Antimicrobial activity against Mycobacterium smegmatis at 300 ug/disc. Type of test: functional. As to conditions: read-out: IZ. An outline of the steps:
as §3

Test [9] deals with Mycobacterium tuberculosis. Description: Antimicrobial activity against Mycobacterium tuberculosis at 300 ug/disc. In kind it is functional. As to conditions: read-out: IZ. An outline of the steps:
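Agar disc diffusion: paper discs loaded with compound placed on agar plates seeded with a standardised microbial suspension. DMSO-only discs served as negative control. Chloramphenicol and rifampicin (bacteria) or nistatin (fungi) gave reference zones. Read-out was mean zone of inhibition diameter (mm). Each experiment was run three times and repeated if results differed.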

pIC50: −log10 of the molar value. Some results are limits rather than exact numbers.

As for `S=C(N/N=C/c1ccc(Cl)cc1Cl)Nc1ccccc1`, the Activity is 33.28% with Toxoplasma gondii [1]; 49.33% in the test on Toxoplasma gondii [2]; 31.32% in the test on Toxoplasma gondii [3]; 12.08% with Toxoplasma gondii [4]; 0% with Toxoplasma gondii [5]. The pIC50 in the test with Vero was 2.22; in the test on Toxoplasma gondii [6] it was 2.70; in the test on Toxoplasma gondii [7] it was 3.00.
As for `S=C(N/N=C/c1cccc(Cl)c1)Nc1ccccc1`, the Activity in the test with Toxoplasma gondii [1] worked out at 60.69%; in the test with Toxoplasma gondii [2] it was 44.52%; in the test on Toxoplasma gondii [3], 52.06%; with Toxoplasma gondii [4], 24.49%; in the test with Toxoplasma gondii [5], 0%. The pIC50 was 2.00 in the test on Vero, 2.15 in the test with Toxoplasma gondii [6] and 2.52 in the test with Toxoplasma gondii [7].
For `Fc1ccccc1/C=N/NC(=S)Nc1ccccc1`, the Activity in the test on Toxoplasma gondii [1] was determined as 28.13%; in the test with Toxoplasma gondii [2], 91.5%; in the test with Toxoplasma gondii [3], 14.32%; in the test with Toxoplasma gondii [4] it was 29.29%; with Toxoplasma gondii [5], 0%. In addition, the pIC50 in the test with Vero is 2.40; with Toxoplasma gondii [6], 2.82; in the test on Toxoplasma gondii [7], 3.00.
Take `NC(=O)NO` [HYDROXYUREA]: the Activity with Toxoplasma gondii [1] is reported as 22.78%; in the test on Toxoplasma gondii [2], 58.23%; in the test on Toxoplasma gondii [3] it was 10.4%; in the test on Toxoplasma gondii [4] it was 7.37%; in the test with Toxoplasma gondii [5], 0%. Moreover, the pIC50 in the test with Vero is 3.00; with Toxoplasma gondii [6], 3.30; in the test with Toxoplasma gondii [7] it was 4.00.
With `S=C(N/N=C/c1ccc(Cl)cc1)Nc1ccccc1`, the Activity in the test with Toxoplasma gondii [1] stood at 34.8%; with Toxoplasma gondii [2], 70.01%; with Toxoplasma gondii [3] it was 38.7%; in the test with Toxoplasma gondii [4], 21.05%; in the test on Toxoplasma gondii [5], 0%. Further, the pIC50 with Vero is 2.00; in the test with Toxoplasma gondii [6], 2.15; in the test on Toxoplasma gondii [7] it was 2.82.
`COc1ccc(/C=N/NC(=S)Nc2ccccc2)c(OC)c1`: the Activity in the test with Toxoplasma gondii [1] came to 41.44%; in the test on Toxoplasma gondii [2], 73%; in the test on Toxoplasma gondii [3] it was 9.2%; in the test on Toxoplasma gondii [4], 3.6%; in the test with Toxoplasma gondii [5], 1.49%. The values for the pIC50 in the test with Vero, in the test with Toxoplasma gondii [6] and in the test with Toxoplasma gondii [7] were 2.30, 2.70 and 2.70, respectively.
`Cc1cccc(/C=N/NC(=S)Nc2ccccc2)c1`: the Activity turned out to be 39.82% in the test with Toxoplasma gondii [1]; 66.23% with Toxoplasma gondii [2]; 26.86% with Toxoplasma gondii [3]; 22.72% in the test with Toxoplasma gondii [4]; 0% in the test with Toxoplasma gondii [5]. Moreover, the pIC50 was 2.30 in the test on Vero, 2.30 in the test with Toxoplasma gondii [6] and 2.70 with Toxoplasma gondii [7].
For `Nc1ccc(S(=O)(=O)Nc2ncccn2)cc1` [SULFADIAZINE], the Activity in the test on Toxoplasma gondii [1] was 48.71%; with Toxoplasma gondii [2] it was 53.84%; with Toxoplasma gondii [3], 29.55%; with Toxoplasma gondii [4], 6.84%; in the test on Toxoplasma gondii [5], 0%. For the same compound, the pIC50 in the test on Vero is 2.10; in the test with Toxoplasma gondii [6], 2.52; with Toxoplasma gondii [7], 2.52.
As for `COc1ccc(/C=N/NC(=S)Nc2ccccc2)cc1`, the Activity is 29.39% in the test with Toxoplasma gondii [1]; 50.43% in the test on Toxoplasma gondii [2]; 19% in the test with Toxoplasma gondii [3]; 12.36% in the test with Toxoplasma gondii [4]; 0% with Toxoplasma gondii [5]. Further, the results for the pIC50 in the test with Vero, in the test with Toxoplasma gondii [6] and in the test on Toxoplasma gondii [7] were 2.22, 2.70 and 3.00, respectively.
Regarding `CN(C)c1ccc(/C=N/NC(=S)Nc2ccccc2)cc1`, the Activity in the test on Toxoplasma gondii [1] is given as 35.81%; with Toxoplasma gondii [2] it was 76.14%; in the test with Toxoplasma gondii [3] it was 18.14%; with Toxoplasma gondii [4], 13.46%; in the test on Toxoplasma gondii [5] it was 0%. Besides, the pIC50 was 2.22 in the test on Vero, 2.70 with Toxoplasma gondii [6] and 3.00 with Toxoplasma gondii [7].
With `COc1cccc(/C=N/NC(=S)Nc2ccccc2)c1`, the Activity is given as 34.82% in the test on Toxoplasma gondii [1]; 53.6% in the test on Toxoplasma gondii [2]; 9.7% with Toxoplasma gondii [3]; 5.9% in the test with Toxoplasma gondii [4]; 0% in the test on Toxoplasma gondii [5]. The pIC50 was 2.30 in the test on Vero, 2.70 with Toxoplasma gondii [6] and 3.00 with Toxoplasma gondii [7].
On to `Fc1ccc(/C=N/NC(=S)Nc2ccccc2)cc1`, for which the Activity in the test on Toxoplasma gondii [1] was 35.2%; with Toxoplasma gondii [2], 46.59%; in the test with Toxoplasma gondii [3], 28%; in the test with Toxoplasma gondii [4], 19.83%; with Toxoplasma gondii [5], 0%. Moreover, the figures for the pIC50 in the test on Vero, in the test with Toxoplasma gondii [6] and in the test with Toxoplasma gondii [7] were 2.00, 2.70 and 3.00, respectively.
`S=C(N/N=C/c1ccccc1)Nc1ccccc1`: the Activity in the test on Toxoplasma gondii [1] is given as 77.82%; with Toxoplasma gondii [2] it was 82.5%; in the test on Toxoplasma gondii [3], 31.83%; in the test with Toxoplasma gondii [4], 13.52%; with Toxoplasma gondii [5], 0%. Moreover, the pIC50 is 2.30 in the test with Vero, 2.30 in the test with Toxoplasma gondii [6] and 2.40 in the test with Toxoplasma gondii [7].
In the case of `COc1cc(/C=N/NC(=S)Nc2ccccc2)ccc1O`, the Activity came to 19.7% with Toxoplasma gondii [1]; 80.05% with Toxoplasma gondii [2]; 19.3% in the test on Toxoplasma gondii [3]; 2.6% in the test with Toxoplasma gondii [4]; 0% with Toxoplasma gondii [5]. Further, the pIC50 was 2.22 with Vero, 3.00 with Toxoplasma gondii [6] and 4.00 in the test with Toxoplasma gondii [7].
`Cc1ccc(/C=N/NC(=S)Nc2ccccc2)cc1`: the Activity in the test with Toxoplasma gondii [1] turned out to be 36.78%; in the test on Toxoplasma gondii [2], 51.08%; with Toxoplasma gondii [3], 27.84%; with Toxoplasma gondii [4], 2.96%; in the test with Toxoplasma gondii [5], 0%. Moreover, the pIC50 with Vero was 2.10; with Toxoplasma gondii [6] it was 2.40; in the test on Toxoplasma gondii [7], 2.52.
Regarding `Cc1ccc(/C=N/N=C2\SC(CC(=O)O)C(=O)N2c2ccccc2)cc1` (stereo unspecified), the Activity with Toxoplasma gondii [1] came out at 1.23%; in the test on Toxoplasma gondii [2] it was 39.2%; in the test with Toxoplasma gondii [3], 0%; in the test on Toxoplasma gondii [4], 0%; with Toxoplasma gondii [5], 0%. For the same compound, the pIC50 with Vero was 3.00; with Toxoplasma gondii [6], 4.00; in the test on Toxoplasma gondii [7] it was 4.30. Further, the zone of inhibition at 300 µg/disc in the test on Staphylococcus aureus was less than 7 mm; with Bacillus subtilis, less than 7 mm; in the test with Micrococcus luteus it was 16 mm; in the test with Escherichia coli, less than 7 mm; in the test with Klebsiella pneumoniae, less than 7 mm; in the test on Enterococcus faecalis it was 12 mm. Moreover, the zone of inhibition at 300 µg/disc (in the test with Mycolicibacterium phlei; in test [8]; in [9]) was less than 7 mm each time.
On to `COc1cc(/C=N/NC(=S)Nc2ccccc2)cc(OC)c1OC`, for which the Activity with Toxoplasma gondii [1] stood at 72.04%; in the test with Toxoplasma gondii [2], 76.37%; in the test on Toxoplasma gondii [3], 24.32%; in the test on Toxoplasma gondii [4] it was 23.17%; in the test with Toxoplasma gondii [5], 0%. Moreover, the pIC50 was 2.00 with Vero, 2.52 in the test with Toxoplasma gondii [6] and 2.70 in the test on Toxoplasma gondii [7].
On to `S=C(N/N=C/c1ccc(Cl)c(Cl)c1)Nc1ccccc1`, for which the Activity is listed as 38.02% in the test on Toxoplasma gondii [1]; 49.18% in the test with Toxoplasma gondii [2]; 21.96% with Toxoplasma gondii [3]; 4.54% in the test with Toxoplasma gondii [4]; 0% with Toxoplasma gondii [5]. Besides, the pIC50 with Vero is 2.22; in the test with Toxoplasma gondii [6] it was 2.30; in the test with Toxoplasma gondii [7], 2.70.
On to `CC(C)(C)c1cc(/C=N/NC(=S)Nc2ccccc2)cc(C(C)(C)C)c1O`, for which the Activity was found to be 64.07% in the test on Toxoplasma gondii [1]; 63.44% with Toxoplasma gondii [2]; 30.51% in the test on Toxoplasma gondii [3]; 6.42% in the test on Toxoplasma gondii [4]; 0% with Toxoplasma gondii [5]. Also, the pIC50 is 2.00 in the test on Vero, 2.30 with Toxoplasma gondii [6] and 2.40 with Toxoplasma gondii [7].

By pIC50 is commonly meant the IC50 on a negative log10 scale, so that one unit is a factor of ten.
